Source: publication PMC7821153 (Chemical Biology & Drug Design, 2020)

Legend:
Type in all cases: cell-based
[1] = tested on: HIV-1 DOR-resistant mutant V106A/L234I; test: Single-round infectivity assay, V106A/L234I; details: read-out: EC50 V106A/L234I; single-round infection, n = 3
Summary of the method: (§1)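 Single-round infection with the HIV-1-based vector pNLNgoMIVR-ΔENV.LUC (Env-deleted, luciferase-carrying) bearing the indicated RT mutation(s), used to derive EC50. The mutant vectors are previously described constructs.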

[2] = tested on: HIV-1 NNRTI-resistant mutant Y181C; test: Single-round infectivity assay, Y181C; details: Human immunodeficiency virus 1, read-out: EC50 Y181C
Summary of the method: as §1

[3] = tested on: HIV-1 DOR-resistant mutant V106A/F227L/L234I; test: Single-round infectivity assay, V106A/F227L/L234I; details: read-out: EC50 V106A/F227L/L234I; single-round infection, n = 3
Summary of the method: as §1

[4] = tested on: HIV-1 NNRTI-resistant mutant H221Y; test: Single-round infectivity assay, H221Y; details: Human immunodeficiency virus 1, read-out: EC50 H221Y
Summary of the method: as §1

[5] = tested on: HIV-1 NNRTI-resistant mutant K103N/P225H; test: Single-round infectivity assay, K103N/P225H; details: Human immunodeficiency virus 1, read-out: EC50 K103N/P225H
Summary of the method: as §1

[6] = tested on: HIV-1 DOR-resistant mutant V106A/F227L; test: Single-round infectivity assay, V106A/F227L; details: read-out: EC50 V106A/F227L; single-round infection, n = 3
Summary of the method: as §1

[7] = tested on: HIV-1 RT-resistant mutant K101E; test: Single-round infectivity assay, K101E; details: Human immunodeficiency virus 1, read-out: EC50 K101E
Summary of the method: as §1

[8] = tested on: HIV-1 NNRTI-resistant mutant L100I; test: Single-round infectivity assay, L100I; details: Human immunodeficiency virus 1, read-out: EC50 L100I
Summary of the method: as §1

WT HIV-1 = test: Single-round infectivity assay, WT RT vector; details: for EC50: Human immunodeficiency virus 1, read-out: EC50 WT; for TI (therapeutic index): calculated from CC50 and WT EC50
Summary of the method: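 Single-round infection with an HIV-1-based vector (pNLNgoMIVR-ΔENV.LUC, Env-deleted, luciferase-carrying) with wild-type RT, used to derive EC50. Therapeutic index is calculated from CC50 (ATP-dependent luminescence assay) and wild-type EC50. Three independent experiments (n = 3), with standard deviations.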

[9] = tested on: HIV-1 NNRTI-resistant mutant Y188L; test: Single-round infectivity assay, Y188L; details: Human immunodeficiency virus 1, read-out: EC50 Y188L
Summary of the method: as §1

[10] = Cellular cytotoxicity, ATP-dependent luminescence assay
Summary of the method: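 Cytotoxicity measured by ATP-dependent luminescence, with CC50 derived. Values are from three independent experiments (n = 3), and standard deviations are reported.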

[11] = tested on: HIV-1 NNRTI-resistant mutant K103N/Y181C; test: Single-round infectivity assay, K103N/Y181C; details: Human immunodeficiency virus 1, read-out: EC50 K103N/Y181C
Summary of the method: as §1

[12] = tested on: HIV-1 NNRTI-resistant mutant K101P; test: Single-round infectivity assay, K101P; details: read-out: EC50 K101P; single-round infection, n = 3
Summary of the method: as §1

[13] = tested on: HIV-1 NNRTI-resistant mutant E138K; test: Single-round infectivity assay, E138K; details: Human immunodeficiency virus 1, read-out: EC50 E138K
Summary of the method: as §1

[14] = tested on: HIV-1 NNRTI-resistant mutant V106A/G190A/F227L; test: Single-round infectivity assay, V106A/G190A/F227L; details: Human immunodeficiency virus 1, read-out: EC50 V106A/G190A/F227L
Summary of the method: as §1

[15] = tested on: HIV-1 NNRTI-resistant mutant K103N; test: Single-round infectivity assay, K103N; details: Human immunodeficiency virus 1, read-out: EC50 K103N
Summary of the method: as §1

[16] = tested on: HIV-1 NNRTI-resistant mutant L100I/K103N; test: Single-round infectivity assay, L100I/K103N; details: Human immunodeficiency virus 1, read-out: EC50 L100I/K103N
Summary of the method: as §1

[17] = tested on: HIV-1 NNRTI-resistant mutant M230L; test: Single-round infectivity assay, M230L; details: Human immunodeficiency virus 1, read-out: EC50 M230L
Summary of the method: as §1

[18] = tested on: HIV-1 NNRTI-resistant mutant P236L; test: Single-round infectivity assay, P236L; details: read-out: EC50 P236L; single-round infection, n = 3
Summary of the method: as §1

[19] = tested on: HIV-1 RT-resistant mutant K101E/M184I; test: Single-round infectivity assay, K101E/M184I; details: read-out: EC50 K101E/M184I; single-round infection, n = 3
Summary of the method: as §1

[20] = tested on: HIV-1 NNRTI-resistant mutant G190A; test: Single-round infectivity assay, G190A; details: read-out: EC50 G190A; single-round infection, n = 3
Summary of the method: as §1

[21] = tested on: HIV-1 RT-resistant mutant K101E/M184V; test: Single-round infectivity assay, K101E/M184V; details: read-out: EC50 K101E/M184V; single-round infection, n = 3
Summary of the method: as §1

[22] = tested on: HIV-1 RT-resistant mutant D67E; test: Single-round infectivity assay, D67E; details: read-out: EC50 D67E; single-round infection, n = 3
Summary of the method: as §1

[23] = tested on: HIV-1 DOR-resistant mutant L234I; test: Single-round infectivity assay, L234I; details: read-out: EC50 L234I; single-round infection, n = 3
Summary of the method: as §1

[24] = tested on: HIV-1 NNRTI-resistant mutant G190S; test: Single-round infectivity assay, G190S; details: read-out: EC50 G190S; single-round infection, n = 3
Summary of the method: as §1

Structure (SMILES)	EC50 [2] [nM]	EC50 [3] [nM]	EC50 [4] [nM]	EC50 [5] [nM]	EC50 [7] [nM]	EC50 [8] [nM]	EC50 (WT HIV-1) [nM]	TI (therapeutic index) (WT HIV-1)	EC50 [9] [nM]	CC50 [10] [nM]	EC50 [11] [nM]	EC50 [13] [nM]	EC50 [14] [nM]	EC50 [15] [nM]	EC50 [16] [nM]	EC50 [17] [nM]	also measured
Cc1cc(/C=C/C#N)cc(C)c1Nc1nc(Nc2ccc(/C=C/C#N)cc2)ncc1N [Compound 12, (E)‐3‐(4‐((5‐amino‐2‐((4‐((E)‐2‐cyanovinyl)phenyl)amino)pyrimidin‐4‐yl)amino)‐3,5‐dimethylphenyl)acrylonitrile]	5.3 ± 0.8	1.3 ± 0.1	1.6 ± 0.1	1.6 ± 0.2	3.4 ± 0.1	1.8 ± 0.2	1.2 ± 0.2	>25,000	44 ± 2.6	32200 ± 1500	22.4 ± 1.1	6.5 ± 0.9	2.5 ± 0.5	1.6 ± 0.2	16.1 ± 0.2	16.9 ± 1.2	EC50 [1]: 1.4 ± 0.5 nM; EC50 [6]: 2 ± 0.1 nM; EC50 [12]: 126 ± 29.4 nM
Cc1cc(/C=C/C#N)cc(C)c1Nc1ccnc(Nc2ccc(C#N)cc2)n1 [RPV, rilpivirine, reference compound]	1.4 ± 0.4	–	1.3 ± 0.1	0.6 ± 0.2	2.6 ± 1.6	0.1 ± 0.03	–	>25,000	2.3 ± 0.2	–	3.5 ± 0.3	1 ± 0.1	0.5 ± 0.02	1 ± 0.2	2.3 ± 0.2	1.7	EC50 [6]: 0.8 ± 0.1 nM
Cc1cc(/C=C/C#N)cc(C)c1Nc1ncc(N)c(Nc2c(C)cc(/C=C/C#N)cc2C)n1 [Compound 6, (2E,2′E)‐3,3′‐(((5‐aminopyrimidine‐2,4‐diyl)bis(azanediyl))bis(3,5‐dimethyl‐4,1‐phenylene))diacrylonitrile]	2760 ± 580	–	79.2 ± 6.4	–	–	3640	27.2 ± 3.3	1,651	> 5000	44900 ± 600	> 5000	1070 ± 60	–	75.5 ± 5.6	–	–	–
Cn1c(Cn2ccc(C(F)(F)F)c(Oc3cc(Cl)cc(C#N)c3)c2=O)n[nH]c1=O [DOR, doravirine, reference compound]	2 ± 0.2	–	4.6 ± 1.8	25.3 ± 4.5	0.4 ± 0.04	1.1 ± 0.2	–	>25,000	> 100	–	11.3 ± 5.9	13.9 ± 2.4	> 100	4.5 ± 2.8	2 ± 0.8	51.1 ± 6.5	–
Cc1cc(/C=C/C#N)cc(C)c1Nc1nc(Nc2ccc3cc(/C=C/C#N)ccc3c2)ncc1N [Compound 8, (E)‐3‐(4‐((5‐amino‐2‐((6‐((E)‐2‐cyanovinyl)naphthalen‐2‐yl)amino)pyrimidin‐4‐yl)amino)‐3,5‐dimethylphenyl)acrylonitrile]	264 ± 15.9	–	18.7 ± 2.5	–	–	242 ± 35.4	6.8 ± 0.6	1,588	3070	10800 ± 700	1990	534 ± 27.1	–	121 ± 9.7	–	–	–
Cc1cc(/C=C/C#N)cc(C)c1-n1cnc2cnc(Nc3ccc4cc(/C=C/C#N)ccc4c3)nc21 [Compound 11, (E)‐3‐(6‐((9‐(4‐((E)‐2‐cyanovinyl)‐2,6‐dimethylphenyl)‐9H‐purin‐2‐yl)amino)naphthalen‐2‐yl)acrylonitrile]	> 5000	–	17.1 ± 2.1	–	–	78 ± 11.7	10.2 ± 1.9	1,676	> 5000	17100 ± 800	> 5000	> 5000	–	232 ± 22.3	–	–	–
Cc1cc(/C=C/C#N)cc(C)c1Nc1nc(Nc2ccc3cc(C#N)ccc3c2)ncc1N [Compound 7, (E)‐6‐((5‐amino‐4‐((4‐(2‐cyanovinyl)‐2,6‐dimethylphenyl)amino)pyrimidin‐2‐yl)amino)‐2‐naphthonitrile]	15.6 ± 2	3.5 ± 0.2	2.8 ± 0.2	25.3 ± 3	9.9 ± 2	4.5 ± 0.4	2.3 ± 0.3	10,000	152 ± 21.3	23000 ± 2300	156 ± 12.7	27.6 ± 2.4	5.2 ± 1	4 ± 0.8	265 ± 5.9	21.4 ± 4.2	EC50 [18]: 1.2 ± 0.3 nM; EC50 [19]: 9.4 ± 0.4 nM; EC50 [20]: 1.4 ± 0.1 nM; EC50 [21]: 3 ± 0.3 nM; EC50 [22]: 9.7 ± 1.2 nM
Cc1cc(/C=C/C#N)cc(C)c1Nc1ncc2ncn(-c3c(C)cc(/C=C/C#N)cc3C)c2n1 [Compound 9, (E)‐3‐(4‐((9‐(4‐((E)‐2‐cyanovinyl)‐2,6‐dimethylphenyl)‐9H‐purin‐2‐yl)amino)‐3,5‐dimethylphenyl)acrylonitrile]	> 5000	–	19.4 ± 2.2	–	–	156 ± 30.6	10.4 ± 0.6	18,423	> 5000	192000 ± 11000	> 5000	150 ± 6.9	–	48 ± 4.2	–	–	–
Cc1cc(/C=C/C#N)cc(C)c1-n1cnc2cnc(Nc3ccc(/C=C/C#N)cc3)nc21 [Compound 13, (E)‐3‐(4‐((9‐(4‐((E)‐2‐cyanovinyl)‐2,6‐dimethylphenyl)‐9H‐purin‐2‐yl)amino)phenyl)acrylonitrile]	92.4 ± 10	5.4 ± 1.1	2.6 ± 0.7	29.1 ± 1.6	9.7 ± 1.2	28.6 ± 7.6	1.4 ± 0.2	>25,000	208 ± 12	> 250000	323 ± 56.7	29.1 ± 1.9	4.7 ± 0.9	9.3 ± 0.7	252 ± 21.9	60 ± 0.9	EC50 [23]: 1.8 ± 0.4 nM; EC50 [18]: 1.1 ± 0.05 nM; EC50 [19]: 7 ± 0.6 nM; EC50 [24]: 1.2 ± 0.3 nM; EC50 [21]: 3.9 ± 0.6 nM; EC50 [22]: 9.5 ± 1.8 nM
O=C1Nc2ccc(Cl)cc2[C@@](C#CC2CC2)(C(F)(F)F)O1 [EFV, efavirenz, reference compound]	1.6 ± 0.1	–	2.2 ± 0.4	50.4 ± 3.1	11 ± 1.2	5.4 ± 0.9	0.9 ± 0.1	>25,000	76.8 ± 6.5	36400 ± 1600	36 ± 8.4	2.5 ± 0.4	185 ± 19.8	35.8 ± 9.1	488 ± 50	14.3 ± 2	–
